Measured values gathered from unrelated publications.
PIK3CA H1047Y: Phosphatidylinositol 4,5-bisphosphate 3-kinase catalytic subunit alpha isoform (PIK3CA, Homo sapiens, UniProt P42336, H1047Y)
PIK3CA E545A: Phosphatidylinositol 4,5-bisphosphate 3-kinase catalytic subunit alpha isoform (PIK3CA, Homo sapiens, UniProt P42336, E545A)
PIK3CA I800L: Phosphatidylinositol 4,5-bisphosphate 3-kinase catalytic subunit alpha isoform (PIK3CA, Homo sapiens, UniProt P42336, I800L)
PIK3CA E545K: Phosphatidylinositol 4,5-bisphosphate 3-kinase catalytic subunit alpha isoform (PIK3CA, Homo sapiens, UniProt P42336, E545K)
PIK3CA Q546K: Phosphatidylinositol 4,5-bisphosphate 3-kinase catalytic subunit alpha isoform (PIK3CA, Homo sapiens, UniProt P42336, Q546K)
PIK3CA M1043I: Phosphatidylinositol 4,5-bisphosphate 3-kinase catalytic subunit alpha isoform (PIK3CA, Homo sapiens, UniProt P42336, M1043I)
PIK3CA C420R: Phosphatidylinositol 4,5-bisphosphate 3-kinase catalytic subunit alpha isoform (PIK3CA, Homo sapiens, UniProt P42336, C420R)
PIK3CA: Phosphatidylinositol 4,5-bisphosphate 3-kinase catalytic subunit alpha isoform (PIK3CA, Homo sapiens, UniProt P42336)
PIK3CA E542K: Phosphatidylinositol 4,5-bisphosphate 3-kinase catalytic subunit alpha isoform (PIK3CA, Homo sapiens, UniProt P42336, E542K)

CN(C)c1nccc(-c2cnc3ncccn23)n1
remaining binding (PIK3CA H1047Y; binding; 1 µM): 50%

CN1CCN(c2ccc(Nc3nccc(-c4cccc([N+](=O)[O-])c4)n3)cc2C(F)(F)F)CC1
remaining binding (PIK3CA E545A; binding; 10 µM): 58%

COc1ncc2cc3ccccc3nc2c1C#N
remaining binding (PIK3CA I800L; cell-free assay; competition with immobilised ligand; 5 µM): 86%

CN(CCCC(F)(F)F)c1nccc(-c2cnn3ncccc23)n1
remaining binding (PIK3CA E545K; binding; 1 µM): 100%

Nc1ncc2c(n1)-c1c([nH]c3ccc(C#CC4CC4)cc13)CCCC2
remaining binding (PIK3CA E545A; binding; competition with immobilised ligand; 1 µM): 89%

Cc1c(C(=O)O)cc(-c2ccc(C3CCNCC3)cc2)c2ccc(-c3ccc(C(F)(F)F)cc3)cc12
remaining binding (PIK3CA H1047Y; cell-free assay; competition with immobilised ligand; 1 µM): 100%

c1cncc(-c2cccc(Nc3nccc(NC4CCCCC4)n3)c2)c1
remaining binding (PIK3CA E545K; binding; competition with immobilised ligand; 10 µM): 94%

CN1CCN(c2ccc(Nc3nccc(-c4ccccc4)n3)cc2C(F)(F)F)CC1
remaining binding (PIK3CA Q546K; binding; 10 µM): 68%

O=C(NCCCC1CCCCC1)c1ccc(CNC(=O)c2cnn(-c3ccccc3)c2C(F)(F)F)cc1
remaining binding (PIK3CA M1043I; cell-free assay; competition with immobilised ligand; 0.1 µM): 68%

CN(C)c1nccc(-c2cnn3ncccc23)n1
remaining binding (PIK3CA C420R; binding; 1 µM): 100%

COc1cnc(Nc2cccc(S(N)(=O)=O)c2)nc1N1CCN(c2ccccc2)CC1
remaining binding (PIK3CA C420R; binding; competition with immobilised ligand; 1 µM): 95%

COc1cc(-c2cn(C3CCc4ccccc4N(CC(F)(F)F)C3=O)nn2)ccc1-n1ccc(C)n1 (stereo not shown)
remaining binding (PIK3CA I800L; cell-free assay; competition with immobilised ligand; 1 µM): 76%

O=C(NCCCN1CCOCC1)c1ccc(Nc2ncc(Cl)c(-c3ccc(Cl)s3)n2)cc1
remaining binding (PIK3CA E545K; binding; competition with immobilised ligand; 1 µM): 71%

CC1=C(C#N)C(c2ccc3c(c2)c(NC(=O)c2ccccc2C)nn3C)C(C#N)=C(C)N1
remaining binding (PIK3CA Q546K; cell-free assay; competition with immobilised ligand; 1 µM): 87%

O=C(Nc1c[nH]nc1C(=O)NC1CCNCC1)c1cc(F)cc(F)c1
remaining binding (PIK3CA E545A; binding; competition with immobilised ligand; 1 µM): 100%

COc1cnc(Nc2cccc(S(N)(=O)=O)c2)nc1N1CCN(c2ccccc2)C(=O)C1
remaining binding (PIK3CA E545K; binding; competition with immobilised ligand; 1 µM): 65%

CCN1CCN(Cc2ccc(C(=O)Nc3ccc(C)c(Oc4ccc5c(c4)CC(=O)N5)c3)cc2C(F)(F)F)CC1
remaining binding (PIK3CA E545A; binding; competition with immobilised ligand; 1 µM): 71%

CC1CCCN1c1nccc(-c2cnn3ncccc23)n1 (stereo not shown)
remaining binding (PIK3CA E545K; binding; 1 µM): 100%

N#Cc1ccccc1CSc1nnc2c(n1)[nH]c1ccccc12
remaining binding (PIK3CA; binding; competition with immobilised ligand; 10 µM): 100%

N[C@@H]1CCN(c2nccc(-c3cnn4ncccc34)n2)C1
remaining binding (PIK3CA Q546K; binding; 1 µM): 100%

C=CC(=O)N1CCC(C(=O)NCC(=O)N2CCN(c3nc(-c4cnc(N)nc4C(F)F)nc(N4CCOCC4)n3)CC2)CC1
remaining binding (PIK3CA E542K; binding; competition with immobilised ligand; 1 µM): 0%

O=C(c1ccc(Nc2nccc(-c3cc4ccccc4s3)n2)cc1)N1CCC(N2CCCC2)CC1
remaining binding (PIK3CA H1047Y; binding; competition with immobilised ligand; 1 µM): 61%

CN(C)CC#Cc1ccc(OCCCc2sc(N3CCc4cccc(C(=O)Nc5nc6ccccc6s5)c4C3)nc2C(=O)O)c(F)c1
remaining binding (PIK3CA Q546K; cell-free assay; competition with immobilised ligand; 1 µM): 79%

O=C(NCC1CCOCC1)c1n[nH]cc1NC(=O)c1c(F)cccc1F
remaining binding (PIK3CA E542K; binding; competition with immobilised ligand; 1 µM): 78%

C[C@@H](c1ccc(-n2cnc3c(N)ncnc32)cc1)N1CCc2nn(C)c(Cc3ccccc3)c2C1=O
remaining binding (PIK3CA E545K; binding; competition with immobilised ligand; 0.1 µM): 67%

O=C(c1ccc(Nc2ncc(Cl)c(-c3cc4ccccc4s3)n2)cc1)N1CCC(N2CCCC2)CC1
remaining binding (PIK3CA Q546K; binding; competition with immobilised ligand; 1 µM): 90%

CCCOc1ccc([C@H]2[C@H](C(=O)O)[C@@H](c3ccc4c(c3)OCO4)CN2CC(=O)Nc2c(CC)cccc2CC)cc1
remaining binding (PIK3CA; cell-free assay; competition with immobilised ligand; 1 µM): 80%

O=C(c1ccc(Nc2ncc(Cl)c(-c3ccc(Cl)s3)n2)cc1)N1CCC(N2CCCC2)CC1
remaining binding (PIK3CA E542K; binding; competition with immobilised ligand; 1 µM): 100%

CNC(=O)[C@@H]1CC[C@@H](n2c(-c3ccc4cnccc4c3)nc3ccc(C(=O)NCc4cccc(C(N)=O)c4)cc32)C1
remaining binding (PIK3CA E542K; binding; competition with immobilised ligand; 1 µM): 100%

Cc1cnc(Nc2ccc(C(=O)N3CCC(N4CCCC4)CC3)cc2)nc1-c1cc2ccccc2s1
remaining binding (PIK3CA C420R; binding; competition with immobilised ligand; 1 µM): 83%

C[C@@H]1CCN(c2nccc(-c3cnn4ncccc34)n2)C1
remaining binding (PIK3CA M1043I; binding; 1 µM): 98%

Cc1c(NC(=O)c2cc(C(N)=O)nc3cc(F)ccc23)c(C(F)(F)F)nn1Cc1ccc(C#N)cc1
remaining binding (PIK3CA H1047Y; cell-free assay; competition with immobilised ligand; 1 µM): 86%

O=C(NCCCN1CCOCC1)c1ccc(Nc2nccc(-c3cc4ccccc4s3)n2)cc1
remaining binding (PIK3CA C420R; binding; competition with immobilised ligand; 1 µM): 89%

CN(c1nccc(-c2cnn3ncccc23)n1)C1CC1
remaining binding (PIK3CA E545A; binding; 1 µM): 100%

Cc1nc(Cc2cccc(C(F)(F)F)c2)sc1-c1ccc(C(N)=O)nc1
remaining binding (PIK3CA C420R; cell-free assay; competition with immobilised ligand; 1 µM): 89%

COc1ccnn2ncc(-c3ccnc(N(C)C)n3)c12
remaining binding (PIK3CA C420R; binding; 1 µM): 78%

CN1CC[C@H](c2c(O)cc(O)c3c(=O)cc(-c4ccccc4Cl)oc23)[C@H](O)C1
remaining binding (PIK3CA; cell-free assay; competition with immobilised ligand; 0.1 µM): 100%
